Measured values taken from ChEMBL document CHEMBL3351593, “Potent nonimmunosuppressive cyclophilin inhibitors with improved pharmaceutical properties and decreased transporter inhibition” (J Med Chem, 2014).

How the values were obtained:
[1] = system: Hepatitis C virus; test: Antiviral activity against HCV subtype 1b in human Huh7.5 cells expressing subgenomic HCV replicons and coexpressing luciferase reporter gene; type: functional, cell-based, Hepacivirus hominis; settings: genotype 1b, Huh-7
Outline: (§1)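 Stable Huh7.5 lines carrying genotype 1a or 1b subgenomic replicons with luciferase reporter, made by RNA electroporation and G418 selection. Assay run in phenol red-free DMEM without G418, sixteen half-log compound dilutions, in triplicate. Luciferase signal read after 72 h relative to DMSO controls, giving EC50.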

[2] = target: Peptidyl-prolyl cis-trans isomerase B (Homo sapiens, UniProt P23284); test: Binding affinity to human cyclophilin B by surface plasmon resonance method
Outline: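 Biotinylated cyclophilin proteins examined by single-cycle kinetics SPR. Running buffer 10 mM HEPES pH 7.4, 150 mM NaCl, 0.05% P20, 3% DMSO, with inhibitor. Each concentration injected for 1 min at 50 μL/min, then 10 min dissociation. kon, koff and KD obtained from a 1:1 binding fit.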

[3] = target: Peptidyl-prolyl cis-trans isomerase F, mitochondrial (Homo sapiens, UniProt P30405); test: Binding affinity to human cyclophilin F by surface plasmon resonance method
Outline: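 Surface plasmon resonance with biotinylated cyclophilin protein, single-cycle kinetics. Running buffer 10 mM HEPES pH 7.4, 150 mM NaCl, 0.05% P20, 3% DMSO, with inhibitor present. Compound injected at several concentrations, 1 min contact each at 50 μL/min, then 10 min final dissociation. kon, koff and KD obtained from a 1:1 binding model fit.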

[4] = system: Hepatitis C virus; test: Antiviral activity against HCV subtype 1a in human Huh7.5 cells expressing subgenomic HCV replicons and coexpressing luciferase reporter gene; type: functional, cell-based, Hepacivirus hominis; settings: Huh-7; outline: as §1
[5] = system: Hepatitis C virus; test: Antiviral activity against HCV subtype 1b in human Huh7.5 cells expressing subgenomic HCV replicons and coexpressing luciferase reporter gene in presence of 40% human serum; type: functional, cell-based, Hepacivirus hominis; settings: genotype 1b, Huh-7
Outline: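 Genotype 1b luciferase replicon in Huh7.5 cells with 40% human serum added to the assay medium, in phenol red-free DMEM without G418. Sixteen half-log dilutions in triplicate. Luciferase read after 72 h relative to DMSO-treated cells, giving EC50.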

[6] = system: PBMC; test: Cytotoxicity against PHA-stimulated human PBMC by 5-bromo-2'-deoxyuridine incorporation assay; type: cell-based
Outline: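 Fresh PBMCs from two human donors in X-VIVO 15 medium, stimulated with PHA. Seven concentrations taken from a half-log series. Incubated 60 h at 37 °C, 5% CO2, with BrdU added for the final 12 h. Incorporation read by anti-BrdU ELISA at 450 nm. Percent inhibition against PHA-stimulated untreated cells after background subtraction, four-parameter fit giving IC50.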

[7] = target: Peptidyl-prolyl cis-trans isomerase A (Homo sapiens, UniProt P62937); test: Binding affinity to human cyclophilin A by surface plasmon resonance method
[8] = target: T1, Solute carrier organic anion transporter family member 1B1 (Homo sapiens, UniProt Q9Y6L6); test: Inhibition of OATP1B1 (unknown origin) expressed in CHO cells using 8-fluorescein-cAMP substrate by fluorescent photometry; type: ADME, cell-based
T1 sequence (Q9Y6L6 whole entry): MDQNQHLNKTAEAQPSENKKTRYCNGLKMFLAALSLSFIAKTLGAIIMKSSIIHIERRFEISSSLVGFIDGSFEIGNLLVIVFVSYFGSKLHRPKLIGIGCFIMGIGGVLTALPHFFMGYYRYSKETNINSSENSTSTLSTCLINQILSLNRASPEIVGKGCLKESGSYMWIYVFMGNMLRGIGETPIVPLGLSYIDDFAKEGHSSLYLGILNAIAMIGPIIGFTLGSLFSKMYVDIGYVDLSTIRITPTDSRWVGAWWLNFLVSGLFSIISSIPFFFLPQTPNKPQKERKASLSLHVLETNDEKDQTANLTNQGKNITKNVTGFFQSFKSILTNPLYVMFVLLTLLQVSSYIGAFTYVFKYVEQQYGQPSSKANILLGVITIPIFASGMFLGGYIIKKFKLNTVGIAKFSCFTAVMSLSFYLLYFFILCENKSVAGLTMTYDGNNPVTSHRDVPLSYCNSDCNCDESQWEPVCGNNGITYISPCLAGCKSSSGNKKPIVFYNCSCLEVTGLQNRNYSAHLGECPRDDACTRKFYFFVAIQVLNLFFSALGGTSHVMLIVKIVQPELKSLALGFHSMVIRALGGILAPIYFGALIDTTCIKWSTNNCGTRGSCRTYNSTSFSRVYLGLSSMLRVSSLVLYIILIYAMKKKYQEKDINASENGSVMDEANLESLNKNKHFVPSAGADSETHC
Outline: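 CHO-OATP1B1 cells and vector control cells cultured 2 days, then washed and equilibrated 15 min in HBSS + 10 mM HEPES. Exposed 10 min to 2.5 μM 8-fluorescein-cAMP with inhibitor at 0−30 μM (up to 1% DMSO). Cells washed and lysed, uptake measured by fluorescence, and IC50 taken from the concentration-response curve.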

[9] = Cytotoxicity against human MT4 cells by CDCF probe based assay; type: cell-based
[10] = target: Cytochrome P450 3A4 (Homo sapiens, UniProt P08684); test: Time dependent inhibition of CYP3A4 (unknown origin); type: ADME; settings: TDE = time-dependent effect
Chain of Cytochrome P450 3A4 (P08684 whole entry): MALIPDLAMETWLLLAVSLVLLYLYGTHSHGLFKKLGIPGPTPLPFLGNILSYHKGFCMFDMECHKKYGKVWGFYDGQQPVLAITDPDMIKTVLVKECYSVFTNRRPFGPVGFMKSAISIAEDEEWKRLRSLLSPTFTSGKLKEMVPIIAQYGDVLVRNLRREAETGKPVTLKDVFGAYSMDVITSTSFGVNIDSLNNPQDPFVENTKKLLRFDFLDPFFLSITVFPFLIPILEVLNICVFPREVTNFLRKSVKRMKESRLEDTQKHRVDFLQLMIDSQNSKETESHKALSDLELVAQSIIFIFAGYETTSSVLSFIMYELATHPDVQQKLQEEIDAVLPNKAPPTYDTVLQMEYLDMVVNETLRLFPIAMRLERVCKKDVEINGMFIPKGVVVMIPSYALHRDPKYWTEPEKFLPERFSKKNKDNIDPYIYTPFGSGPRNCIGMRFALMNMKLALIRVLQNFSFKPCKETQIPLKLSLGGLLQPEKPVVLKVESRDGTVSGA

Chain of Peptidyl-prolyl cis-trans isomerase A (P62937 whole entry): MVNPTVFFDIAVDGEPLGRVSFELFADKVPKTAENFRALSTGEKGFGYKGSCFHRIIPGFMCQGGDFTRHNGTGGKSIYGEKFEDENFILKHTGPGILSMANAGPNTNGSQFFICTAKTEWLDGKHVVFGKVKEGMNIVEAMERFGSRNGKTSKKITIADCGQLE
Chain of Peptidyl-prolyl cis-trans isomerase B (P23284 whole entry): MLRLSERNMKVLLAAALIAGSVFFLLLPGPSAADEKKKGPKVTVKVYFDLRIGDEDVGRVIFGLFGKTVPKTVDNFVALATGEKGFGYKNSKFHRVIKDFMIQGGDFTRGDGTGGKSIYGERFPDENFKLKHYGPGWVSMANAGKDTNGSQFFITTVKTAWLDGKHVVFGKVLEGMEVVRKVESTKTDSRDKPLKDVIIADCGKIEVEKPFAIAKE
Chain of Peptidyl-prolyl cis-trans isomerase F, mitochondrial (P30405 whole entry): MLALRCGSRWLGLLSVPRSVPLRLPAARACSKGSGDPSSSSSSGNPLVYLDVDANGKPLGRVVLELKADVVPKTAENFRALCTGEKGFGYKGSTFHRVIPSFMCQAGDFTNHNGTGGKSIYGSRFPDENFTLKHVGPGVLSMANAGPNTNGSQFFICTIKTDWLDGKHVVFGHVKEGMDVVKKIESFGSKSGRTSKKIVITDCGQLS

SMILES | EC50 [1] | Kd [2] | Kd [3] | EC50 [4] | EC50 [5] | IC50 [6] | Kd [7] | IC50 [8] | CC50 [9] | inhibition (INH) [10]
C/C=C/C[C@@H](C)[C@@H](O)[C@H]1C(=O)N[C@@H](CC)C(=O)N(C)C(SCCN(C)C)C(=O)N(C)[C@@H](CC(C)(C)O)C(=O)N[C@@H](C(C)C)C(=O)N(C)[C@@H](CC(C)C)C(=O)N[C@@H](C)C(=O)N[C@H](C)C(=O)N(C)[C@@H](CC(C)C)C(=O)N(C)[C@@H](CC(C)C)C(=O)N(C)[C@@H](C(C)C)C(=O)N1C (single isomer, unassigned) [SCY 635] | 221 nM | 2.9 nM | 3.1 nM | 263 nM | 192 nM | 4.7 µM | – | – | – | –
C/C=C/C[C@@H](C)[C@@H](O)[C@H]1C(=O)N[C@@H](CC)C(=O)N(C)[C@H](C)C(=O)N(C)[C@@H]([C@H](C)CN2CCC(F)(F)C2)C(=O)N[C@@H](C(C)C)C(=O)N(C)[C@@H](CC(C)C)C(=O)N[C@@H](C)C(=O)N[C@H](C)C(=O)N(C)[C@@H](CC(C)C)C(=O)N(C)[C@@H](CC(C)C)C(=O)N(C)[C@@H](C(C)C)C(=O)N1C | 44 nM | – | – | – | – | – | 4 nM | – | – | –
C/C=C/C[C@@H](C)[C@@H](O)[C@H]1C(=O)N[C@@H](CC)C(=O)N(C)[C@H](C)C(=O)N(C)[C@@H]([C@H](C)COCCN2CCOCC2)C(=O)N[C@@H](C(C)C)C(=O)N(C)[C@@H](CC(C)C)C(=O)N[C@@H](C)C(=O)N[C@H](C)C(=O)N(C)[C@@H](CC(C)C)C(=O)N(C)[C@@H](CC(C)C)C(=O)N(C)[C@@H](C(C)C)C(=O)N1C | 36 nM | – | – | – | – | – | 1.1 nM | 6400 nM | – | –
C/C=C/C[C@@H](C)[C@@H](O)[C@H]1C(=O)N[C@@H](CC)C(=O)N(C)[C@H](C)C(=O)N(C)[C@@H]([C@H](C)CN2CCCOCC2)C(=O)N[C@@H](C(C)C)C(=O)N(C)[C@@H](CC(C)C)C(=O)N[C@@H](C)C(=O)N[C@H](C)C(=O)N(C)[C@@H](CC(C)C)C(=O)N(C)[C@@H](CC(C)C)C(=O)N(C)[C@@H](C(C)C)C(=O)N1C | 37 nM | – | – | – | – | – | 1.9 nM | 1800 nM | – | –
C/C=C/C[C@@H](C)[C@@H](O)[C@H]1C(=O)N[C@@H](CC)C(=O)N(C)CC(=O)N(C)[C@@H]([C@@H](C)CC)C(=O)N[C@@H](C(C)C)C(=O)N(C)[C@@H](CC(C)C)C(=O)N[C@@H](C)C(=O)N[C@H](C)C(=O)N(C)[C@@H](CC(C)C)C(=O)N(C)[C@@H](CC(C)C)C(=O)N(C)[C@@H](C(C)C)C(=O)N1C [NIM811] | 97 nM | 7.4 nM | 4.2 nM | 217 nM | 210 nM | 2.4 µM | 7.5 nM | – | 13 µM | –
C/C=C/C[C@@H](C)[C@@H](O)[C@H]1C(=O)N[C@@H](CC)C(=O)N(C)[C@H](C)C(=O)N(C)[C@@H]([C@H](C)COC)C(=O)N[C@@H](C(C)C)C(=O)N(C)[C@@H](CC(C)C)C(=O)N[C@@H](C)C(=O)N[C@H](C)C(=O)N(C)[C@@H](CC(C)C)C(=O)N(C)[C@@H](CC(C)C)C(=O)N(C)[C@@H](C(C)C)C(=O)N1C | 36 nM | – | – | – | – | – | 1.7 nM | 2800 nM | – | –
C/C=C/C[C@@H](C)[C@@H](O)[C@H]1C(=O)N[C@@H](CC)C(=O)N(C)[C@H](C)C(=O)N(C)[C@@H]([C@H](C)CN2CCOCC2)C(=O)N[C@@H](C(C)C)C(=O)N(C)[C@@H](CC(C)C)C(=O)N[C@@H](C)C(=O)N[C@H](C)C(=O)N(C)[C@@H](CC(C)C)C(=O)N(C)[C@@H](CC(C)C)C(=O)N(C)[C@@H](C(C)C)C(=O)N1C | 33 nM | – | – | – | – | – | 3.1 nM | 4300 nM | – | –
C/C=C/C[C@@H](C)[C@@H](O)[C@H]1C(=O)N[C@@H](CC)C(=O)N(C)[C@H](C)C(=O)N(C)[C@@H]([C@H](C)CN(C)CCOC)C(=O)N[C@@H](C(C)C)C(=O)N(C)[C@@H](CC(C)C)C(=O)N[C@@H](C)C(=O)N[C@H](C)C(=O)N(C)[C@@H](CC(C)C)C(=O)N(C)[C@@H](CC(C)C)C(=O)N(C)[C@@H](C(C)C)C(=O)N1C | 42 nM | – | – | – | – | – | 1.8 nM | 2000 nM | – | –
C/C=C/C[C@@H](C)[C@@H](O)[C@H]1C(=O)N[C@@H](CC)C(=O)N(C)[C@H](C)C(=O)N(C)[C@@H]([C@H](C)CN2CCC(C#N)CC2)C(=O)N[C@@H](C(C)C)C(=O)N(C)[C@@H](CC(C)C)C(=O)N[C@@H](C)C(=O)N[C@H](C)C(=O)N(C)[C@@H](CC(C)C)C(=O)N(C)[C@@H](CC(C)C)C(=O)N(C)[C@@H](C(C)C)C(=O)N1C | 29 nM | – | – | – | – | – | 1.4 nM | – | – | –
C/C=C/C[C@@H](C)[C@@H](O)[C@H]1C(=O)N[C@@H](CC)C(=O)N(C)[C@H](C)C(=O)N(C)[C@@H]([C@H](C)CN2CC3CCC(C2)O3)C(=O)N[C@@H](C(C)C)C(=O)N(C)[C@@H](CC(C)C)C(=O)N[C@@H](C)C(=O)N[C@H](C)C(=O)N(C)[C@@H](CC(C)C)C(=O)N(C)[C@@H](CC(C)C)C(=O)N(C)[C@@H](C(C)C)C(=O)N1C | 42 nM | – | – | – | – | – | 2.5 nM | 1800 nM | – | –
C/C=C/C[C@@H](C)[C@@H](O)[C@H]1C(=O)N[C@@H](CC)C(=O)N(C)[C@H](C)C(=O)N(C)[C@@H]([C@H](C)CC#N)C(=O)N[C@@H](C(C)C)C(=O)N(C)[C@@H](CC(C)C)C(=O)N[C@@H](C)C(=O)N[C@H](C)C(=O)N(C)[C@@H](CC(C)C)C(=O)N(C)[C@@H](CC(C)C)C(=O)N(C)[C@@H](C(C)C)C(=O)N1C | 28 nM | – | – | – | – | – | 1.3 nM | 1000 nM | – | –
C/C=C/C[C@@H](C)[C@@H](O)[C@H]1C(=O)N[C@@H](CC)C(=O)N(C)[C@H](C)C(=O)N(C)[C@@H]([C@H](C)CCN2CCOCC2)C(=O)N[C@@H](C(C)C)C(=O)N(C)[C@@H](CC(C)C)C(=O)N[C@@H](C)C(=O)N[C@H](C)C(=O)N(C)[C@@H](CC(C)C)C(=O)N(C)[C@@H](CC(C)C)C(=O)N(C)[C@@H](C(C)C)C(=O)N1C | 29 nM | – | – | – | – | – | 1.1 nM | – | – | tde
